Bioassay records (PubChem BioAssay)
M1 antagonist – antagonists of rat M1 muscarinic receptor; Muscarinic acetylcholine receptor M1 (Rattus norvegicus), P08482; CHO-M1 cells, Fluo-4 calcium, ACh EC80 antagonist mode; hits give low values; B-score at 10 µM; 3.4% of 64,000 active;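 active = calcium fluorescence response, raw or row-and-column corrected B-score, differing from the plate sample mean either way at a set confidence level, mostly lower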
BAP1 block – inhibitors of BAP1 deubiquitinase, primary screen, biochemical, Ub-AMC fluorescence, kinetic. 0.48% of 72,000 active. recombinant BAP1, Ub-AMC hydrolysis fluorescence kinetic; hits give low values. Ubiquitin carboxyl-terminal hydrolase BAP1 (Homo sapiens), Q92560. calls only at 20 µM;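 active = activity remaining at or below 50% of control, provided the compound also passes the data quality filters; inactive = the rest, including low values that fail the filters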
D1 mod – D1 CRE-luciferase signal change, two-sided – cell-based, HEK293 D1, dopamine EC30, D1 allosteric modulator project, primary screen | D(1A) dopamine receptor (Homo sapiens), P21728 | dopamine EC30 potentiation; actives deviate in either direction | B-score at 10 µM | 5.9% of 58,000 active;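 active = luminescence count or its row- and column-corrected plate score outside the 99.7% band of the plate's sample wells, on either side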
Target sequence (P21728 whole entry, looked up): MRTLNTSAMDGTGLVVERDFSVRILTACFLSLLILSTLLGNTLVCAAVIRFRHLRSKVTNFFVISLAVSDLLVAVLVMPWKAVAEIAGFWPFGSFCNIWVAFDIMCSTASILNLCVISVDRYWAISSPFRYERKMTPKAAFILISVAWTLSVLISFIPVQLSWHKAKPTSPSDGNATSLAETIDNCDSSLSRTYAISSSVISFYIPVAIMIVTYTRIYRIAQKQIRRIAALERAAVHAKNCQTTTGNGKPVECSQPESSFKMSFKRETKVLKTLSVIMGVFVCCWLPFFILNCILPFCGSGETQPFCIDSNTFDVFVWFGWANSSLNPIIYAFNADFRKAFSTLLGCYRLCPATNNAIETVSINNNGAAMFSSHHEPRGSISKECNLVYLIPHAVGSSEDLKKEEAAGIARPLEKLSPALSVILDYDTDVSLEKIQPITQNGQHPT
DAT uptake mod – changed hDAT dopamine uptake under cocaine IC80, either direction, primary screen, cocaine antagonist project, cell-based, LLC-PK1 hDAT, [14C]-dopamine uptake, MLSMR; 1.3% of 110,000 active; Sodium-dependent dopamine transporter (Homo sapiens), Q01959; B-score at 10 µM; AID 449768, 2010; LLC-PK1 hDAT cells, [14C]-dopamine uptake with cocaine IC80; actives deviate in either direction;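 active = Z score or B-score, a plate-position-corrected score, falls beyond the plate's 99.7% confidence bounds, in either direction; inactive = both scores lie inside the 99.7% bounds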
M1 agonist – M1 muscarinic receptor agonists, primary screen, CHO-M1 cells, Fluo-4 calcium, agonist mode; Muscarinic acetylcholine receptor M1; Fluo-4 calcium fluorescence; hits give high values; B-score at 10 µM; 3% of 64,000 active;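 active = fluorescence rise, raw or as B-score row- and column-corrected plate score, outside the 99.7% band of its plate's samples, either direction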
HEK293 NFkB inh – inhibitors of PMA/ionomycin-induced NF-kB reporter, primary screen, antigen receptor NF-kB inhibitor project, cell-based, HEK-293 luciferase reporter, luminescence | 0.21% of 62,000 active | HEK-293 NF-kB luciferase reporter | inhibition, % at 3 µM;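 active = inhibition above the mean of all tested compounds plus 3 SD, cut at about 40% in these data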
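Timing: 1 h pretreatment, 16 h stimulation, 37 °C; system: HEK-293 cells with stable firefly luciferase reporter driven by four HIV NF-kB elements; doses: 3 µM once, 0.30% DMSO; measured by: luciferase luminescence; control set: DMSO and 10 µM reference inhibitor; repeats: single test; reagent: PMA plus ionomycin mix as NF-kB-activating stimulus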
D1 mod confirm – D1 receptor positive allosteric modulators, retest, confirmation, cell-based, HEK293 D1, CRE-luciferase, duplicate. 88% of 2,200 active. dopamine EC30 potentiation; hits give high values. AID 642, 2007. luminescence at 10 µM. shares compounds with D1 mod;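 active = luminescence in either of two replicates above the same-plate mean plus 3 SD of the low-dose dopamine control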
D1 no dopamine – D1 receptor agonism without dopamine, confirmation, mechanism study for D1 allosteric modulator project, cell-based, HEK293 D1, CRE-luciferase, secondary assay 1; shares compounds with D1 mod; luminescence, no dopamine; hits give high values; luminescence at 10 µM; 0.8% of 1,900 active; AID 646, 2007; in the data active = luminescence above about 3900
Isoprot counter – alters isoproterenol CRE-luciferase response in HEK293 cells. shares compounds with D1 mod. calls only at 10 µM. 63% of 2,200 active. HEK293 D1 CRE-luciferase, isoproterenol EC30 counter-screen;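 active = luminescence in either replicate above plate mean of wells with a partly effective reference agonist dose plus 3 SD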;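 note: isoproterenol raises cAMP through native beta-adrenoceptor Gs so signal bypasses D1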
Hits are given with their value; n = inactive; x = no result shown; + = active, no number. Rows were chosen to be rich in hits. Some 7.2% of all compounds tested hit in one or more screens of this group.

SMILES | M1 antagonist | BAP1 block | D1 mod | DAT uptake mod | M1 agonist | HEK293 NFkB inh | D1 mod confirm | D1 no dopamine | Isoprot counter
CCN(CC)c1nc(SCC(=O)O)nc(N(CC)CC)n1 | n | n | n | n | n | n | x | x | x
OC(CN1CCN(c2ccc(Cl)cc2)CC1)Cn1c2ccccc2c2ccccc21 (centres undefined) | x | n | x | x | x | x | x | x | x
CCOc1cc(-c2noc(-c3cccnc3)n2)ccc1OC | n | n | 19 | n | n | n | 21224 | x | +
CCc1cc(=O)oc2cc3oc(C)c(C)c3cc12 | n | n | 4.5 | n | n | n | n | n | n
CCOc1ccc(NC(=O)CSc2nnc(-c3ccccn3)n2N)cc1 | n | x | n | n | n | n | x | x | x
CC1=C(C(=O)OC(C)C)C(c2cccc(Oc3ccccc3)c2)NC(=O)N1 (centres undefined) | x | n | x | x | x | x | x | x | x
CCc1ccc(OCCNc2cc(Cl)ccc2[N+](=O)[O-])cc1 | x | n | x | x | x | x | x | x | x
Cc1nn(CCC(=O)O)c2nc(-c3cccnc3)cc(C(F)(F)F)c12 | n | x | 5.38 | n | n | n | 8896 | x | n
CCC(=O)Nc1c2c(nn1-c1ccc(OC)cc1)CS(=O)C2 (centres undefined) | n | n | n | n | n | n | x | x | x
COCCCNc1oc(-c2ccccc2OC)nc1C#N | n | x | n | n | n | n | x | x | x
Cc1cc(C(F)F)n2ncc(C(=O)NC3CCCCCC3)c2n1 | n | n | 6.3 | n | n | n | 10720 | n | +
CC(C)Sc1nc2c(cnn2-c2ccccc2)c(=O)[nH]1 | n | n | 15 | n | n | n | 15608 | n | +
CCN(CC)C(=O)c1csc(Nc2ccc(C)cc2)n1 | n | n | n | n | n | n | x | x | x
CCCC(=O)C1=C(O)C(C(=O)OC)C(C)(C)CC1=NC(C)(C)C (centres undefined) | x | x | x | n | x | x | x | x | x
CC(C)Sc1oc(-c2ccco2)nc1S(=O)(=O)c1ccccc1 | n | x | 6.47 | n | n | n | 19332 | n | +
COc1ccc(C2C(C(=O)Nc3ccccc3)=C(C)Nc3nc(CCCO)nn32)cc1 (centres undefined) | n | n | n | n | n | n | x | x | x
CC1(C)CC(=O)c2cnc(NC(=O)CSc3nc4ccccc4o3)nc2C1 | n | n | n | n | n | n | x | x | x
CC(C)(O)P(C)(=O)c1ccccc1 (centres undefined) | n | n | n | n | n | n | x | x | x
COc1ccc(CN2CCN(S(=O)(=O)c3ccc(F)cc3)CC2)cc1OC | n | n | 22 | n | n | n | 24864 | n | +
COc1ccc(-c2ccc(SCC(=O)NCc3ccco3)nn2)cc1OC | n | n | 15 | n | n | n | 17224 | x | +
O=C(NCc1ccco1)c1cc(-c2cccnc2)nc2ccccc12 | n | n | n | n | n | n | x | x | x
CN(Cc1ccccc1)c1nc2c(c(=O)[nH]c(=O)n2C)n1Cc1ccccc1 | n | n | 23 | n | n | n | 19372 | n | +
CC(C)c1cccc(C(C)C)c1NC(=O)C(C(C)C)N1C(=O)c2ccccc2C1=O (centres undefined) | x | n | x | x | x | x | x | x | x
O=C(CN1CCCC1)N1c2ccccc2Sc2ccc(C(F)(F)F)cc21 | x | x | x | n | x | x | x | x | x
COC(=O)c1ccc(OC)c(CSc2nnc(COc3ccc(OC)cc3)o2)c1 | n | n | 6.4 | n | n | n | n | n | n
SMILES | M1 antagonist | BAP1 block | D1 mod | DAT uptake mod | M1 agonist | HEK293 NFkB inh | D1 mod confirm | D1 no dopamine | Isoprot counter
COc1ccc(OC)c(C2=Nn3c(nnc3C3CCCCC3)SC2)c1 | n | n | 16 | n | n | x | 17128 | x | +
Cc1cccc2sc(NC(=O)c3ccccc3Oc3ccccc3)nc12 | x | n | x | x | x | x | x | x | x
c1ccc2c(N3CCCC3)nc(-c3ccncc3)nc2c1 | n | n | 9.2 | n | n | n | 18800 | n | +
COCCN1C(=O)C(=O)/C(=C(/O)c2ccccc2)C1c1cc(OC)ccc1OC (centres undefined) | x | n | x | x | x | x | x | x | x
Cc1sc2ncn(-c3ccc(I)cc3)c(=O)c2c1C | x | n | x | x | x | x | x | x | x
Cc1cccc(-c2c3c(=O)n(C)c(=O)n(C)c3cn2-c2ccccc2O)c1 | n | n | 5.8 | n | n | n | 9336 | n | n
COc1ccc(-c2nnc(SCC(=O)N3CCCc4ccccc43)o2)cc1OC | n | n | 16 | n | n | n | 19988 | n | +
CCOC(=O)c1sc(=S)n(CC)c1N | n | n | 5.1 | n | n | n | 10812 | n | n
O=C1C2C3C=CC(C4CC34)C2C(=O)N1c1cc(C(F)(F)F)ccc1Cl (centres undefined) | x | n | x | x | x | x | x | x | x
CC1C=Cc2ccccc2N1C(=O)c1ccccc1 (centres undefined) | n | n | 4 | n | n | n | 9976 | n | n
Nc1ncnc2c1ncn2[C@@H]1O[C@H](COP(=O)(O)OP(=O)(O)OP(=O)(O)OP(=O)(O)OC[C@@H]2O[C@H](n3cnc4c(N)ncnc43)C(O)[C@@H]2O)[C@H](O)C1O (some centres undefined) | x | n | x | x | x | x | x | x | x
CC(C)CNc1oc(-c2ccc(F)cc2)nc1C#N | n | x | 13 | n | n | n | 14732 | n | +
CCOc1cc(-c2cc(-c3ccc(N)cc3)nc(N)c2C#N)ccc1O | n | n | 8.6 | n | n | n | 19856 | n | +
COc1ccc(N/C=C2\CCOC2=O)cc1 | n | n | 3.2 | n | n | n | n | n | n
O=C(c1ccc2nc(NC(=O)C34CC5CC(CC(C5)C3)C4)sc2c1)N1CCCCC1 | x | n | x | x | x | x | x | x | x
CCOc1ccc(Cc2nc(-c3nonc3N)no2)cc1OCC | n | n | 7.68 | n | n | n | 13988 | n | +
CC(C)N(CCC#N)S(=O)(=O)c1ccc([N+](=O)[O-])cc1 | x | n | x | x | x | x | x | x | x
